# ChEMBL document CHEMBL2021879, “Novel pyrrolopyrimidine analogues as potent dipeptidyl peptidase IV inhibitors based on pharmacokinetic property-driven optimization” (Eur J Med Chem, 2012)
# The source made the active and inactive calls. No cut-off for these calls is given here.
# Columns and labels:
# [1] = Metabolic stability in rat liver microsomes assessed as compound remaining at 1 uM after 30 mins by LC-MS/MS; format: ADME, Microsome; conditions: read-out: Stability
# [2] = Efflux ratio of apparent permeability from apical to basolateral side to basolateral to apical side in human Caco2 cells at 10 uM after 60 mins by LC-MS/MS analysis; conditions: Caco-2
# [3] = Apparent permeability from basolateral to apical side in human Caco2 cells at 10 uM after 60 mins by LC-MS/MS analysis; conditions: Caco-2
# [4] = Apparent permeability from apical to basolateral side in human Caco2 cells at 10 uM after 60 mins by LC-MS/MS analysis; conditions: Caco-2
# [5] = target: Dipeptidyl peptidase 9 (Homo sapiens, UniProt Q86TI2); experiment: Inhibition of DPP9
# [6] = target: Dipeptidyl peptidase 8 (Homo sapiens, UniProt Q6V1X1); experiment: Inhibition of DPP8
# [7] = target: Dipeptidyl peptidase 4 (Homo sapiens, UniProt P27487); experiment: Inhibition of human DPP4 after 10 mins
# [8] = test system: Mus musculus; experiment: Reduction of glucose excursions in C57Bl/6j lean mouse at 3 mg/kg, po measured after 45 mins by oral glucose tolerance test; format: functional, organism-based; set-up: dose 3 mg/kg
# How it was run: (§1)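 OGTT after oral treatment: C57BL/6j lean mice at 3 mg/kg, and ob/ob mice at 1, 3 and 10 mg/kg. Blood glucose followed over the glucose challenge; excursion expressed as AUC₀₋₁₂₀ change rate (percent inhibition).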
# [9] = Half life in Sprague-Dawley rat at 20 to 25 mg/kg, po and […], iv administered as single dose; format: ADME, organism-based; set-up: dose 20-25 mg/kg, route oral; conditions: in vivo
# [10] = test system: Mus musculus; experiment: Reduction of glucose excursions in ob/ob type 2 diabetes mouse model at 1 mg/kg, po measured after 45 mins by oral glucose tolerance test; format: functional; conditions: 0.75 h; how it was run: as §1
# [11] = Oral bioavailability in Sprague-Dawley rat at 20 to 25 mg/kg administered as single dose; format: ADME, organism-based; conditions: in vivo
# [12] = target: Voltage-gated inwardly rectifying potassium channel KCNH2 (Homo sapiens, UniProt Q12809)
# [13] = test system: Mus musculus; experiment: Reduction of glucose excursions in ob/ob type 2 diabetes mouse model at 3 mg/kg, po measured after 45 mins by oral glucose tolerance test; format: functional; conditions: 0.75 h; how it was run: as §1
# [14] = test system: Mus musculus; experiment: Reduction of glucose excursions in ob/ob type 2 diabetes mouse model at 10 mg/kg, po measured after 45 mins by oral glucose tolerance test; format: functional; conditions: 0.75 h; how it was run: as §1
# [15] = Metabolic stability in rat liver microsomes assessed as compound turnover at 1 uM after 30 mins by LC-MS/MS; format: ADME, Microsome; conditions: read-out: Drug metabolism
# How it was run: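 Pooled rat liver microsomes, 30 min incubation; read-out is percent compound turnover (hepatic first-pass effect); mean of at least three independent determinations.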
# Chain of Dipeptidyl peptidase 4 (P27487 whole entry): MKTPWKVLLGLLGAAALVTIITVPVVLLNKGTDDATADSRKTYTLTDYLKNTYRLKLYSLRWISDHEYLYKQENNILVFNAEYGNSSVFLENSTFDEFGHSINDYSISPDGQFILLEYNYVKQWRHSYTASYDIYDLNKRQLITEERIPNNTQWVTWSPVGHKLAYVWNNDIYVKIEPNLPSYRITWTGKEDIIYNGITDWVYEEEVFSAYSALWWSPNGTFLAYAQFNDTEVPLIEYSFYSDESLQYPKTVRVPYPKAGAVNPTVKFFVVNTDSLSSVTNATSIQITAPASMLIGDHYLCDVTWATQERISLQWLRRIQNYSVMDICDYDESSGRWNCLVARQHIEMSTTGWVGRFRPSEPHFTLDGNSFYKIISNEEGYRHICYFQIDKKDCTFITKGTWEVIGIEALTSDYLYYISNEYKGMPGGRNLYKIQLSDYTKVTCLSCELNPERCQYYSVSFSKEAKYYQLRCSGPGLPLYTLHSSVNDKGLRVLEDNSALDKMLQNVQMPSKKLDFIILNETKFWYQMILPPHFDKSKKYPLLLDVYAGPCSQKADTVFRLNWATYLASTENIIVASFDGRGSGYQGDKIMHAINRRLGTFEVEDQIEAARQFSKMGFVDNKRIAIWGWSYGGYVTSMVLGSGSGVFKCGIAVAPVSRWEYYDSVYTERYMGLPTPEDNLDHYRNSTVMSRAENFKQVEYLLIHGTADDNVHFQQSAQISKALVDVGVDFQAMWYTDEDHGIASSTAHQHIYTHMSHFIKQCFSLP
# Chain of Dipeptidyl peptidase 9 (Q86TI2 whole entry): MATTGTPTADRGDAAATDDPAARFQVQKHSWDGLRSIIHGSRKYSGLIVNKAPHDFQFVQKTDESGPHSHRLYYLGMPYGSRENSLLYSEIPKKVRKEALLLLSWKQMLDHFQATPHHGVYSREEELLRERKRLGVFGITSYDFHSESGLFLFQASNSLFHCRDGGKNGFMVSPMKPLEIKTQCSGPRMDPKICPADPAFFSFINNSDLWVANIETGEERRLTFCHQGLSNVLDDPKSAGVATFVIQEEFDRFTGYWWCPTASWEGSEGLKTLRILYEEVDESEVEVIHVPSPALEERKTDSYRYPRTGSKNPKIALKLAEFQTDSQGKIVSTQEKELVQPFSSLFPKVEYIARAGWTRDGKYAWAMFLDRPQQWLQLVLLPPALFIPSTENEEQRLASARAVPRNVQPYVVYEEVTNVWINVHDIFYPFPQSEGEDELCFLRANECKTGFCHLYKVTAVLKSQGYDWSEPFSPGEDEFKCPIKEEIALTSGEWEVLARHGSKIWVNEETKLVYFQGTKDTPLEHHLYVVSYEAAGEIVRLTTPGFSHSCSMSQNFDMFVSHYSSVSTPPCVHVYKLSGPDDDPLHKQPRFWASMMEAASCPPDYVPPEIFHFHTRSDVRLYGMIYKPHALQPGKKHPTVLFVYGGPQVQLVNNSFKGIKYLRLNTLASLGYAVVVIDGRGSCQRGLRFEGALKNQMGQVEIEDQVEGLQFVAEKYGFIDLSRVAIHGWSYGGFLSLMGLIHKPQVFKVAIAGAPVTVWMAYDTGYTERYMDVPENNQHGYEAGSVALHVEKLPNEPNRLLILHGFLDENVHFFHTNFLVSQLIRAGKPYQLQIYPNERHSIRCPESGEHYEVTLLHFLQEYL
# Chain of Dipeptidyl peptidase 8 (Q6V1X1 whole entry): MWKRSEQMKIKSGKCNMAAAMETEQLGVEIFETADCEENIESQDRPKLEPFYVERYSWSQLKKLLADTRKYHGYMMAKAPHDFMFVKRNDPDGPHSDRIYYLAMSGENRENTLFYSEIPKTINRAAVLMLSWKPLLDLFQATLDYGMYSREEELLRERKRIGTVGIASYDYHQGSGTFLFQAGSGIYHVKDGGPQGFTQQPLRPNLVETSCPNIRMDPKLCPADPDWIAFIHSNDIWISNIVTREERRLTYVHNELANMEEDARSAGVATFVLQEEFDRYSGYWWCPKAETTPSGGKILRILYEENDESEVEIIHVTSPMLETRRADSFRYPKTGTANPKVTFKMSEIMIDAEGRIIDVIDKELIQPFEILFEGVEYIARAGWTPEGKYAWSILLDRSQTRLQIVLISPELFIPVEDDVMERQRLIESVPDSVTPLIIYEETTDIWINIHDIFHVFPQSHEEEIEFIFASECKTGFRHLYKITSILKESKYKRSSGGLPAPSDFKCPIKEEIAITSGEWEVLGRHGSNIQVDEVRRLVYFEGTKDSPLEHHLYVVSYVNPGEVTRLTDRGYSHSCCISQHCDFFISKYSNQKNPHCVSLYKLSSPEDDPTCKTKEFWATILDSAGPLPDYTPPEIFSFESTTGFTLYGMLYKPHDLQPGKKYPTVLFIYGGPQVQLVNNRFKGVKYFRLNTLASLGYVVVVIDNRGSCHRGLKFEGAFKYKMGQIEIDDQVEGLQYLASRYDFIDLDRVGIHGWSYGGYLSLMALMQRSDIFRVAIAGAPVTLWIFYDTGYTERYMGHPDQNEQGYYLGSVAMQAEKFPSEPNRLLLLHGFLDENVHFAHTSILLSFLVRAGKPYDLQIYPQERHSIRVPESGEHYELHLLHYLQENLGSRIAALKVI
# Chain of Voltage-gated inwardly rectifying potassium channel KCNH2 (Q12809 whole entry): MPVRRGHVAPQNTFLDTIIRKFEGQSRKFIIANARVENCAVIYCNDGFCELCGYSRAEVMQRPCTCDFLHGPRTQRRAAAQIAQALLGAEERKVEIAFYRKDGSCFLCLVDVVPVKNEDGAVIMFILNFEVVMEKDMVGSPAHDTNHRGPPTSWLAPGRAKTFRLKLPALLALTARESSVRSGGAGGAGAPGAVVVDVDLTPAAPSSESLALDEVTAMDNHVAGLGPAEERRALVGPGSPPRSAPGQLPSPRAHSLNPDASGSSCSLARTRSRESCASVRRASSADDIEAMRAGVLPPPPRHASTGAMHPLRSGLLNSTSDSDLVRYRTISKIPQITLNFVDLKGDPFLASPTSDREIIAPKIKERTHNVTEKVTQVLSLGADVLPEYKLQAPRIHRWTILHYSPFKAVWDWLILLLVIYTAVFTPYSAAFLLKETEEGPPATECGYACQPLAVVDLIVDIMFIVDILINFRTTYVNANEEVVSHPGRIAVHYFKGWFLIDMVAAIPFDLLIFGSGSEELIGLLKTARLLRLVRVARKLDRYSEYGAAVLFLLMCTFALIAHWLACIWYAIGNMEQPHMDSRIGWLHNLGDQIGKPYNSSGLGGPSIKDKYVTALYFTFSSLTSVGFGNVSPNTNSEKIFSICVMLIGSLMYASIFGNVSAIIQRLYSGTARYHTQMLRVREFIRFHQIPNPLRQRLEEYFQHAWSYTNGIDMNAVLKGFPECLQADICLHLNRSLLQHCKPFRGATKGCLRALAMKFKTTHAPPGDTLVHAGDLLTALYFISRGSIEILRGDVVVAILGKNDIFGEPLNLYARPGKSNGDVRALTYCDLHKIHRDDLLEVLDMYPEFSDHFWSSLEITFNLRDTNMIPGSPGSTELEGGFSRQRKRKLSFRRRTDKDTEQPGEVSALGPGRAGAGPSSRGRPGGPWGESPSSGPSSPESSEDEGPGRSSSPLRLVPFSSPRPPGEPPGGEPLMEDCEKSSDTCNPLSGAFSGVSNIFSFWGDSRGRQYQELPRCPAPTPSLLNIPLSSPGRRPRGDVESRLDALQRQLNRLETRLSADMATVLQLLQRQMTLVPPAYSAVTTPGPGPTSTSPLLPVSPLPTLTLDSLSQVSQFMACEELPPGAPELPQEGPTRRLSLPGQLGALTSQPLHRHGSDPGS
"remaining at 0.5 h, 1 µM [1] [%]","efflux ratio at 1 h, 10 µM [2]","Papp B→A at 1 h, 10 µM [3] [×10⁻⁶ cm/s]","Papp A→B at 1 h, 10 µM [4] [×10⁻⁶ cm/s]",Structure (SMILES),also measured
78,–,18.4,2.81,N#Cc1ccccc1Cn1c(N2CCC[C@@H](N)C2)nc2c(Br)c[nH]c2c1=O,half-life [9]: 2 h; inhibition in vivo at 1 mg/kg [10]: 27.9%; IC50 [5]: > 10 µM; IC50 [6]: > 10 µM; bioavailability [11]: 41%; IC50 [12]: > 300 µM; inhibition [8]: Active; inhibition in vivo at 3 mg/kg [13]: 51.9%; inhibition in vivo at 10 mg/kg [14]: 72.7%
–,13.3,24.6,1.84,Cn1ccc2c(=O)n(Cc3ccccc3C#N)c(N3CCC[C@@H](N)C3)nc21,–
–,11.4,21.2,1.86,N#Cc1ccccc1Cn1c(N2CCC[C@@H](N)C2)nc2c(-c3ccsc3)c[nH]c2c1=O,–
6.6,–,–,–,N#Cc1ccccc1Cn1c(N2CCC[C@@H](N)C2)nc2ccsc2c1=O,"bioavailability [11]: 23.3%; inhibition [8]: Active; metabolised at 0.5 h, 1 µM [15]: 93%"
39.2,4.2,14.4,3.44,N#Cc1ccccc1Cn1c(N2CCC[C@@H](N)C2)nc2cc[nH]c2c1=O,–
3.27,–,–,–,Cc1csc2nc(N3CCC[C@@H](N)C3)n(Cc3ccccc3C#N)c(=O)c12,–
65.1,–,–,–,N#Cc1ccccc1Cn1c(N2CCC[C@@H](N)C2)nc2[nH]ccc2c1=O,bioavailability [11]: 5.7%
–,45.3,26.6,0.59,N#Cc1ccccc1Cn1c(N2CCC[C@@H](N)C2)nc2[nH]c(-c3ccc(F)cc3)cc2c1=O,–
24.6,–,–,–,N#Cc1ccccc1Cn1c(N2CCC[C@@H](N)C2)nc2sccc2c1=O,–
0,–,–,–,Cc1csc2c(=O)n(Cc3ccccc3C#N)c(N3CCC[C@@H](N)C3)nc12,–

# More lines, now with the values behind:
Structure (SMILES),"remaining at 0.5 h, 1 µM [1] [%]","efflux ratio at 1 h, 10 µM [2]","Papp B→A at 1 h, 10 µM [3] [×10⁻⁶ cm/s]","Papp A→B at 1 h, 10 µM [4] [×10⁻⁶ cm/s]",also measured
N#Cc1ccccc1Cn1c(N2CCC[C@@H](N)C2)nc2c(-c3ccncc3)c[nH]c2c1=O,28.1,2.51,10.3,4.13,–
Cc1cc2c(=O)n(Cc3ccccc3C#N)c(N3CCC[C@@H](N)C3)nc2[nH]1,91.4,–,9.36,4.36,IC50 [5]: > 25 µM; IC50 [6]: > 25 µM; IC50 [7]: 0.0138 µM
Cn1c(=O)cc(N2CCC[C@@H](N)C2)n(Cc2ccccc2C#N)c1=O,–,–,–,–,inhibition [8]: Active
N#Cc1ccccc1Cn1c(N2CCC[C@@H](N)C2)nc2c(-c3cccnc3)c[nH]c2c1=O,–,37.8,11.3,0.3,–
N#Cc1ccccc1Cn1c(N2CCC[C@@H](N)C2)nc2scc(C(F)(F)F)c2c1=O,4.6,–,–,–,–
N#Cc1ccccc1Cn1c(N2CCC[C@@H](N)C2)nc2[nH]c(-c3cccnc3)cc2c1=O,73.8,–,6.01,2.55,IC50 [5]: > 10 µM; IC50 [6]: > 10 µM; IC50 [7]: 0.00234 µM
N#Cc1ccccc1Cn1c(N2CCC[C@@H](N)C2)nc2[nH]c(Br)cc2c1=O,71.9,–,11.4,5.48,IC50 [5]: > 25 µM; IC50 [6]: > 25 µM; IC50 [7]: 0.00264 µM
Cn1c(Br)c(Br)c2c(=O)n(Cc3ccccc3C#N)c(N3CCC[C@@H](N)C3)nc21,41,3.37,8.41,2.5,–
